# CHO parental Ca = counter-screen for OX1R antagonists: effect in parental CHO cells; inhibition, % at 5.6 µM; parental CHO-K1, ATP-induced calcium, Fluo-8 fluorescence; 330,000 compounds, 0.63% hits; AID 463079;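 active = inhibition above that plate's mean sample inhibition plus 3 SD, cut at about 26% in these data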;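 also: 0% = ATP-challenged DMSO wells and 100% = DMSO wells without ATP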
#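 Test system: untransfected parental CHO cell line. Compound: one dose, 5.6 µM nominal. Detection: intracellular calcium via Fluo-8 no-wash fluorescent dye. Measure: % inhibition. Benchmarks: ATP-challenged DMSO wells low, unchallenged DMSO wells high.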
# TAAR1 antag = antagonists of human TAAR1; CHO RD-HGA16 TAAR1, Fluo-8 calcium fluorescence, antagonist; inhibition, % at 3 µM; 360,000 compounds, 1.5% hits;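 active = inhibition above a per-plate cutoff, the mean inhibition of test compounds on that plate plus 3 SD, cut at about 49% in these data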;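 also: 0% = DMSO plus EC80 beta-PEA response and 100% = DMSO alone without agonist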
# Target sequence (Q96RJ0 whole entry, looked up): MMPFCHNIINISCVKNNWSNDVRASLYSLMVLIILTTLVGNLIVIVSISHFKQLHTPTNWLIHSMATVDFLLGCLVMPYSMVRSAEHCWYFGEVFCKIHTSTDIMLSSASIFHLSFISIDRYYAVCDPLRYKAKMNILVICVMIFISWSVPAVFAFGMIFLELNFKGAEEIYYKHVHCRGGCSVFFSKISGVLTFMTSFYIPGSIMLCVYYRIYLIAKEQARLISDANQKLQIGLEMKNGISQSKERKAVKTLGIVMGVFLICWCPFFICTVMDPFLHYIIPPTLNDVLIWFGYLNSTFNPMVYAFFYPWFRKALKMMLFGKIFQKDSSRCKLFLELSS
#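 System: RD-HGA16 CHO cells with stable hTAAR1 and Gα16 | Probe or stimulus: EC80 β-phenethylamine stimulus | Dosing: 3 µM, single point | Times: Dye loading 75 min at 37 °C, then 30 min room temperature | Measured by: Fluo-8 calcium-sensitive fluorescence | Read-out basis: % inhibition of agonist calcium response | Replicates: n of 1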
# TAAR1 ag = human TAAR1 agonism; CHO RD-HGA16 TAAR1, Fluo-8 calcium fluorescence; vehicle wells 0%, saturating PEA agonist 100%; activation, % at 3 µM; 360,000 compounds, 0.99% hits; AID 624467;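 active = activation above the mean activation of all test compounds in the run plus 3 SD, cut at about 38% in these data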
#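 Test system: RD-HGA16 (CHO) cells co-expressing Gα16 and hTAAR1 | Doses: Single dose, 3 µM | Schedule: 17-24 h seeding, 75 min 37 °C dye, 30 min RT | Evaluation: % activation from peak over basal fluorescence ratio, DMSO-to-PEA scaled | Technique: Kinetic Fluo-8 calcium fluorescence | Benchmarks: Low control DMSO, high control PEA (EC100)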
# OX1R antag-1 = OX1R (human) antagonism; OX1R-expressing cells, FRET antagonist read-out; inhibition, % at 6.6 µM; O43613; 330,000 compounds, 1.8% hits; in the data active = inhibition mostly above about 38%, no sharp cut-off; inactive = mostly below about 40%;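 also: 0% = agonist challenge alone and 100% = reference antagonist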
# GalR3 antag = blocks the human galanin receptor 3; inhibition, % at 3 µM; HEK293 GalR3-CNG cAMP membrane potential fluorescence; galR3 body fused to GalR1 C-terminus; 360,000 compounds, 0.44% hits; O60755; AID 651719;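 active = inhibition above the screen-wide average plus 3 SD, cut at about 13% in these data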;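 also: forskolin and galanin both at EC90 stimulate the cells; cAMP rise reported by CNG channel membrane potential dye signal; 0% = forskolin plus galanin with DMSO and 100% = forskolin alone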
# Target sequence (O60755 1-299 limits assumed): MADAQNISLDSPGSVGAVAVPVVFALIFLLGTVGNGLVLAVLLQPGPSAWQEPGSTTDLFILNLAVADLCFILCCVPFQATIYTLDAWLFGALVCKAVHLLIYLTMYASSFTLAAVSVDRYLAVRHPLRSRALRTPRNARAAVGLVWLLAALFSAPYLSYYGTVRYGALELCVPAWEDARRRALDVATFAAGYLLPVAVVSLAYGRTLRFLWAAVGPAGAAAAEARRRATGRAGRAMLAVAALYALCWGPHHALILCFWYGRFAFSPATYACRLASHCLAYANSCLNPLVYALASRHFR
# OX1R antag-2 = antagonists of human orexin 1 receptor | CHO/OX1R cells, Fluo-8 calcium fluorescence, orexin A | inhibition, % at 5 µM | 330,000 compounds, 0.43% hits;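 active = inhibition above its plate's threshold, mean inhibition of all tested compounds on the plate plus 3 SD, cut at about 37% in these data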;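 also: 0% = orexin A challenge wells and 100% = SB-334867-A antagonist wells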
# Numbers without * were called inactive; . = no result given. Hits are enriched below; roughly 4.3% of the tested compounds scored in any of these assays.
SMILES,CHO parental Ca,TAAR1 antag,TAAR1 ag,OX1R antag-1,GalR3 antag,OX1R antag-2
COCCCN1C(=O)c2ccc(C(=O)Nc3ccc(C)cc3C)cc2C1=O,-2.6,8.7,-0.5,0.1,-1.2,-7.8
CCOC(=O)C1CCN(c2cc3c(cc2NC(=O)c2ccccc2Cl)n(C)c(=O)n3C)CC1,-17.7,55.8*,4.4,6.2,5.3,-22.4
Cc1ccc(C)c(C(O)c2ncc(-c3ccc(C(F)(F)F)cc3)[nH]2)c1 (stereo not drawn),.,48.7*,21.6,.,-8.4,.
O=C1NC[C@H](CCCCN2C[C@H](Cc3ccc(O)cc3)N(CCc3ccc(O)cc3)C(=O)C2=O)N(CCc2ccc(O)cc2)C1=O,.,14.0,0.7,.,-4.9,.
COc1ccc(CCNC(=O)CCNS(=O)(=O)c2cccc3nsnc23)cc1OC,-18.1,-6.3,15.6,61.1*,2.0,-16.2
Nc1c(C(=O)NCc2ccccc2)nnn1Cc1ccc(F)cc1,5.4,5.9,40.5*,9.6,-2.6,2.3
Cc1ncsc1CCOC(=O)c1cccnc1,0.0,-0.1,7.2,8.8,4.9,-1.5
CN(Cc1ccccc1)C(=O)CN1C(=O)c2ccc([N+](=O)[O-])cc2C1=O,-4.5,-17.3,-2.0,69.7*,-9.2,-30.2
Cc1ccccc1-c1cc(C(=O)Nc2sc(C)c(C)c2C(N)=O)c2ccccc2n1,-26.2,50.2*,18.0,60.0,-3.7,-18.9
C/C(=N\NC(=O)c1ccc(N/N=C(\C)c2ccc(O)cc2)cc1)c1ccc(O)cc1,1.8,56.5*,4.4,43.0,5.2,-11.7
O=C(Nc1nc2ccsc2c(=O)s1)c1ccco1,0.6,-3.8,0.8,17.7,-1.6,-0.5
COC(=O)Nc1ccc(S(=O)(=O)N2CCC(Cc3ccccc3)CC2)cc1,44.5*,17.4,7.6,14.2,-0.3,20.5
Cc1ccc(NC(=O)CCN2C(=O)c3ccccc3C2=O)c(C)c1,-6.8,-0.7,-0.8,0.1,-8.3,-14.3
COc1ccc(CCNC(=O)C(F)(F)F)cc1S(N)(=O)=O,.,-22.9,0.1,.,-5.4,.
COc1ccc(/C=N/NC(=O)c2ccoc2C)cc1COc1c(C)cccc1C,74.4*,68.1*,6.2,36.9,9.2,51.1*
CC(Oc1ccc(Cl)cc1Cl)c1nc(-c2ccc(NC(=O)c3ccncc3)cc2)no1 (stereo not drawn),43.2*,16.8,23.6,15.1,-6.8,8.2
CC(C)(C)c1ccc(OCc2ccc(C(=O)NCc3cccnc3)o2)cc1,36.6*,52.8*,15.9,7.6,-7.9,20.5
O=C(O)CC/C(=C\c1cc([N+](=O)[O-])ccc1Cl)c1nc2ccccc2s1,-8.4,-16.9,-2.4,25.9,-8.7,-7.8
C/C(=N\Nc1ccc([N+](=O)[O-])cc1)c1ccc(C#N)cc1,14.5,-8.4,2.9,17.9,-4.6,-4.2
CC(NC(=O)COC(=O)c1ccc2c(=O)n3c(nc2c1)CCCCC3)c1ccc(F)cc1 (stereo not drawn),.,-15.3,2.4,.,-6.9,.
CCOC(=O)C(C)N1c2cccc3cccc(c23)S1(=O)=O (stereo not drawn),.,-11.6,-1.5,.,0.2,.
Cc1cccn2c(=O)c3cc(C(=O)NCc4ccc(F)cc4)c(=N)n(CCCN4CCOCC4)c3nc12,.,-12.5,-4.4,.,2.8,.
CC(=O)OC1COC(OC2C(O)C(C)OC(OC3C(OC4CCC5(C)C(CCC6(C)C5CC=C5C7CC(C)(C)CCC7(C(=O)O)CCC56C)C4(C)CO)OCC(O)C3O)C2O)C(O)C1OC(C)=O (stereo not drawn),100.5*,.,.,22.4,.,104.8*
CC(=O)c1ccc(OC(=O)COc2ccccc2Cl)cc1,-2.7,-9.5,0.1,9.5,-4.5,-13.4
CC1=CC(C)(C)Nc2ccc(OC(=O)c3cccnc3)cc21,-12.0,-0.8,14.0,15.5,-3.5,-6.2
SMILES,CHO parental Ca,TAAR1 antag,TAAR1 ag,OX1R antag-1,GalR3 antag,OX1R antag-2
CN(Cc1ccccc1)C(=O)CSc1nc2ccccc2c(=O)n1Cc1ccco1,-23.8,1.7,0.9,34.1*,-9.2,14.3
CCc1nc2ccc(C(=O)Nc3ccc4c(c3)OCO4)cc2nc1CC,-9.4,0.2,-1.1,35.1*,-2.1,-22.9
CCN(Cc1ccccc1)C(=O)COc1cc(=O)n(CC)c2ccccc12,-11.8,22.3,4.4,57.8*,-2.7,-10.6
CC(=NNC(=O)CSCC(=O)NN=C(C)c1ccccc1)c1ccccc1,.,6.3,4.5,.,-3.0,.
O=C(CNS(=O)(=O)c1cccs1)NCCc1ccc(Cl)cc1,-19.6,11.6,3.1,27.2,-6.2,-27.9
C=CCOn1c(=O)c(-c2ccc(OC)c(OC)c2)[n+]([O-])c2ccccc21,-7.5,-1.8,7.3,61.3*,-4.8,-32.9
CCOc1cc(N2CCOCC2)c(OCC)cc1NC(=O)c1cc(-c2ccco2)nc2ccccc12,7.7,70.9*,15.3,36.6*,-10.4,-0.7
O=S(=O)(c1cccs1)N1CCN(CC(O)COc2cc(Cl)ccc2Cl)CC1 (stereo not drawn),69.4*,30.7,16.8,74.7*,68.5*,74.2*
CCOC(=O)C1CCCN(C(=O)C2CCN(S(=O)(=O)c3ccc4ccccc4c3)CC2)C1 (stereo not drawn),-21.1,-1.7,0.8,7.9,-2.4,-26.4
Cc1cccc(NC(=O)c2cccc(S(=O)(=O)N3CCc4ccccc4C3)c2)n1,-25.0,44.7,0.9,21.2,-2.4,-23.5
Cc1ccc(C)c(OCCCN2CCc3ccccc3C2)c1,-29.6,-13.1,39.2*,9.6,-8.5,-31.9
CCOc1ncccc1C(=O)Nc1cc(S(=O)(=O)N(CC)CC)ccc1N1CCOCC1,-14.3,-21.5,7.2,9.9,2.3,-13.6
C=CCOC(=O)c1[nH]c2c(c1C)C(=O)CC(c1cc(OC)c(OC)c(OC)c1)C2 (stereo not drawn),33.0*,.,.,24.4,.,15.2
Cc1cc(C)c(NC(=O)c2ccccc2CCc2ccccc2)c(C)c1,6.8,46.5,2.8,41.2*,-1.0,30.8
Cc1ccccc1CSc1nnc(-c2ccco2)n1Cc1ccco1,-26.7,9.7,9.1,68.1*,-9.0,4.8
O=c1cc(/C=C/c2ccccc2)oc2c1ccc1ccccc12,-26.3,36.1,3.3,56.1*,2.1,-25.5
CC(=O)N1c2ccc(S(=O)(=O)N3CCC(C(=O)N4CCN(c5cc(Cl)ccc5C)CC4)CC3)cc2CC1C (stereo not drawn),43.0*,31.3,5.5,10.3,-5.8,37.6
Cc1ccc(S(=O)(=O)NC(CC(=O)OCc2ccccc2)C(=O)OCc2ccccc2)cc1 (stereo not drawn),.,33.2,3.3,.,-0.9,.
COC(=O)c1sccc1NC(=O)c1ccc(C)s1,-31.2,6.0,18.5,56.5*,4.6,-3.7
Cc1cc(C)cc(-n2c(C)cc(C(=O)CSc3nnnn3C)c2C)c1,4.6,43.9,38.4*,10.3,-2.5,0.8
O=C(COc1ccc(F)cc1Cl)Nc1ccccc1C(=O)N1CCCCC1,98.9*,-36.6,3.3,25.1,1.4,-35.4
COc1ccc(C2=Nc3ccccc3N(C(=O)c3ccncc3)C2C(=O)NC(C)(C)C)cc1 (stereo not drawn),.,-8.8,3.5,.,-6.6,.

# Screens as filed in PubChem.
